The structures appear in SMILES notation.

As usually defined, the Ki is the equilibrium dissociation constant of an inhibitor or competing ligand from its target. Lower therefore signals a stronger hold on the target. In general, logD refers to lipophilicity at a set pH, counting ionised and neutral species.

In data set [1] the target is Amyloid-beta precursor protein (Homo sapiens, UniProt P05067). In words: Displacement of [125I]IMPY from amyloid beta (1 to 42) (unknown origin) after 3 hrs by gamma counting. Put shortly:
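Filtered through GF/B filters and bound radioactivity gamma-counted. IC50 from displacement curves of three independent experiments; Ki calculated with the Cheng–Prusoff equation.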

In data set [2] the test system is Spleen. In words: Biodistribution in ddY mouse spleen at 0.1 to 0.4 uCi, iv after 10 mins by gamma counting. Format: ADME, organism-based. Particulars: in vivo. The procedure, abridged:
(§1)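 [125I]ligand (0.1–0.4 µCi) in 100 µL PBS (pH 7.4) containing 30 µL DMSO, injected into the tail vein of ddY mice (5 weeks, 22–25 g). Mice sacrificed at 2, 10, 30 and 60 min. Organs removed, weighed and gamma-counted. Values are % injected dose per gram, except stomach as % dose per organ. Mean (SD) of 3–6 mice per time point.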

For data set [3], the system named is Blood. In words: Biodistribution in ddY mouse blood at 0.1 to 0.4 uCi, iv after 10 mins by gamma counting. The format is ADME, organism-based. Particulars: in vivo. The procedure, abridged:
as §1

The test system of data set [4] is Heart. In words: Biodistribution in ddY mouse heart at 0.1 to 0.4 uCi, iv after 2 mins by gamma counting. Format: ADME, organism-based. Particulars: in vivo. Put shortly:
as §1

Data set [5] deals with Intestine. In words: Biodistribution in ddY mouse intestine at 0.1 to 0.4 uCi, iv after 2 mins by gamma counting. The format is ADME, organism-based. Particulars: in vivo. Put shortly: as §1
Data set [6] deals with Intestine. In words: Biodistribution in ddY mouse intestine at 0.1 to 0.4 uCi, iv after 10 mins by gamma counting. Particulars: in vivo. Format: ADME, organism-based. Put shortly: as §1
In data set [7] the test system is Stomach. In words: Biodistribution in ddY mouse stomach assessed per organ at 0.1 to 0.4 uCi, iv after 60 mins by gamma counting. Particulars: in vivo, 1 h. The format is ADME, organism-based. The procedure, abridged: as §1
Data set [8] deals with Spleen. Nature of the data set: Biodistribution in ddY mouse spleen at 0.1 to 0.4 uCi, iv after 2 mins by gamma counting. The format is ADME, organism-based. Particulars: in vivo. The procedure, abridged:
as §1

In data set [9] the test system is Heart. In words: Biodistribution in ddY mouse heart at 0.1 to 0.4 uCi, iv after 30 mins by gamma counting. The format is ADME, organism-based. Particulars: in vivo, 0.5 h. The procedure, abridged:
as §1

In data set [10] the test system is Heart. In words: Biodistribution in ddY mouse heart at 0.1 to 0.4 uCi, iv after 60 mins by gamma counting. The format is ADME, organism-based. Particulars: in vivo, 1 h. Put shortly:
as §1

Data set [11] deals with Kidney. Nature of the data set: Biodistribution in ddY mouse kidney at 0.1 to 0.4 uCi, iv after 10 mins by gamma counting. The format is ADME, organism-based. Particulars: in vivo. Put shortly: as §1
In data set [12] the test system is Pancreas. Nature of the data set: Biodistribution in ddY mouse pancreas at 0.1 to 0.4 uCi, iv after 10 mins by gamma counting. Particulars: in vivo. The format is ADME, organism-based. The procedure, abridged:
as §1

The subject of data set [13] is Liver. Nature of the data set: Biodistribution in ddY mouse liver at 0.1 to 0.4 uCi, iv after 2 mins by gamma counting. The format is ADME, organism-based. Particulars: in vivo. The procedure, abridged: as §1
For data set [14], the system named is Brain. Nature of the data set: Biodistribution in ddY mouse brain at 0.1 to 0.4 uCi, iv after 60 mins by gamma counting. The format is ADME, organism-based. Particulars: in vivo, 1 h. Put shortly: as §1
In data set [15] the test system is Stomach. In words: Biodistribution in ddY mouse stomach assessed per organ at 0.1 to 0.4 uCi, iv after 30 mins by gamma counting. The format is ADME, organism-based. Particulars: in vivo, 0.5 h. Put shortly: as §1
Data set [16] concerns Liver. In words: Biodistribution in ddY mouse liver at 0.1 to 0.4 uCi, iv after 10 mins by gamma counting. The format is ADME, organism-based. Particulars: in vivo. The procedure, abridged: as §1
Data set [17] relates to Pancreas. Nature of the data set: Biodistribution in ddY mouse pancreas at 0.1 to 0.4 uCi, iv after 60 mins by gamma counting. The format is ADME, organism-based. Particulars: in vivo, 1 h. The procedure, abridged:
as §1

Data set [18] can be described thus: n-octanol-sodium phosphate buffer partition co-efficient, log D of the compound at pH 7.4 by shake flask method. Format: physicochemical. Put shortly: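 Shake-flask partition between n-octanol and sodium phosphate buffer, pH 7.4, shaken 10 min at room temperature, then centrifuged. Weighed 0.5 mL samples of each layer counted. log D from the ratio of cpm per gram of octanol to cpm per gram of buffer; n = 3.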

The test system of data set [19] is Liver. Nature of the data set: Biodistribution in ddY mouse liver at 0.1 to 0.4 uCi, iv after 30 mins by gamma counting. Particulars: in vivo, 0.5 h. The format is ADME, organism-based. The procedure, abridged:
as §1

In data set [20] the test system is Heart. In words: Biodistribution in ddY mouse heart at 0.1 to 0.4 uCi, iv after 10 mins by gamma counting. Particulars: in vivo. Format: ADME, organism-based. The procedure, abridged:
as §1

The subject of data set [21] is Kidney. In words: Biodistribution in ddY mouse kidney at 0.1 to 0.4 uCi, iv after 2 mins by gamma counting. Format: ADME, organism-based. Particulars: in vivo. The procedure, abridged:
as §1

The test system of data set [22] is Kidney. In words: Biodistribution in ddY mouse kidney at 0.1 to 0.4 uCi, iv after 60 mins by gamma counting. The format is ADME, organism-based. Particulars: in vivo, 1 h. Put shortly: as §1
In data set [23] the test system is Lung. In words: Biodistribution in ddY mouse lung at 0.1 to 0.4 uCi, iv after 10 mins by gamma counting. Particulars: in vivo. Format: ADME, organism-based. Put shortly:
as §1

Data set [24] deals with Blood. In words: Biodistribution in ddY mouse blood at 0.1 to 0.4 uCi, iv after 2 mins by gamma counting. Format: ADME, organism-based. Particulars: in vivo. Put shortly:
as §1

The test system of data set [25] is Brain. In words: Biodistribution in ddY mouse brain at 0.1 to 0.4 uCi, iv after 30 mins by gamma counting. The format is ADME, organism-based. Particulars: in vivo, 0.5 h. The procedure, abridged: as §1
Data set [26] relates to Liver. In words: Biodistribution in ddY mouse liver at 0.1 to 0.4 uCi, iv after 60 mins by gamma counting. Format: ADME, organism-based. Particulars: in vivo, 1 h. The procedure, abridged: as §1
Data set [27] deals with Kidney. In words: Biodistribution in ddY mouse kidney at 0.1 to 0.4 uCi, iv after 30 mins by gamma counting. Particulars: in vivo, 0.5 h. The format is ADME, organism-based. Put shortly: as §1
Data set [28] deals with Lung. In words: Biodistribution in ddY mouse lung at 0.1 to 0.4 uCi, iv after 30 mins by gamma counting. Particulars: in vivo, 0.5 h. Format: ADME, organism-based. The procedure, abridged:
as §1

Data set [29] has as its system Lung. Nature of the data set: Biodistribution in ddY mouse lung at 0.1 to 0.4 uCi, iv after 60 mins by gamma counting. Format: ADME, organism-based. Particulars: in vivo, 1 h. The procedure, abridged:
as §1

For data set [30], the system named is Stomach. In words: Biodistribution in ddY mouse stomach assessed per organ at 0.1 to 0.4 uCi, iv after 10 mins by gamma counting. Format: ADME, organism-based. Particulars: in vivo. The procedure, abridged: as §1
The subject of data set [31] is Intestine. In words: Biodistribution in ddY mouse intestine at 0.1 to 0.4 uCi, iv after 60 mins by gamma counting. The format is ADME, organism-based. Particulars: in vivo, 1 h. The procedure, abridged: as §1
In data set [32] the test system is Pancreas. Nature of the data set: Biodistribution in ddY mouse pancreas at 0.1 to 0.4 uCi, iv after 2 mins by gamma counting. Format: ADME, organism-based. Particulars: in vivo. The procedure, abridged: as §1
The test system of data set [33] is Blood. In words: Biodistribution in ddY mouse blood at 0.1 to 0.4 uCi, iv after 30 mins by gamma counting. Format: ADME, organism-based. Particulars: in vivo, 0.5 h. The procedure, abridged:
as §1

Data set [34] concerns Stomach. Nature of the data set: Biodistribution in ddY mouse stomach assessed per organ at 0.1 to 0.4 uCi, iv after 2 mins by gamma counting. Format: ADME, organism-based. Particulars: in vivo. Put shortly:
as §1

The test system of data set [35] is Brain. In words: Biodistribution in ddY mouse brain at 0.1 to 0.4 uCi, iv after 2 mins by gamma counting. The format is ADME, organism-based. Particulars: in vivo. The procedure, abridged:
as §1

Data set [36] relates to Spleen. In words: Biodistribution in ddY mouse spleen at 0.1 to 0.4 uCi, iv after 60 mins by gamma counting. Format: ADME, organism-based. Particulars: in vivo, 1 h. The procedure, abridged: as §1
For data set [37], the system named is Pancreas. Nature of the data set: Biodistribution in ddY mouse pancreas at 0.1 to 0.4 uCi, iv after 30 mins by gamma counting. The format is ADME, organism-based. Particulars: in vivo, 0.5 h. Put shortly:
as §1

Data set [38] concerns Blood. In words: Biodistribution in ddY mouse blood at 0.1 to 0.4 uCi, iv after 60 mins by gamma counting. Format: ADME, organism-based. Particulars: in vivo, 1 h. Put shortly:
as §1

The test system of data set [39] is Lung. In words: Biodistribution in ddY mouse lung at 0.1 to 0.4 uCi, iv after 2 mins by gamma counting. The format is ADME, organism-based. Particulars: in vivo. The procedure, abridged:
as §1

For data set [40], the system named is Intestine. In words: Biodistribution in ddY mouse intestine at 0.1 to 0.4 uCi, iv after 30 mins by gamma counting. Particulars: in vivo, 0.5 h. Format: ADME, organism-based. Put shortly: as §1
The subject of data set [41] is Spleen. Nature of the data set: Biodistribution in ddY mouse spleen at 0.1 to 0.4 uCi, iv after 30 mins by gamma counting. Format: ADME, organism-based. Particulars: in vivo, 0.5 h. The procedure, abridged: as §1
For data set [42], the system named is Brain. Nature of the data set: Biodistribution in ddY mouse brain at 0.1 to 0.4 uCi, iv after 10 mins by gamma counting. The format is ADME, organism-based. Particulars: in vivo. Put shortly: as §1

Sequence of Amyloid-beta precursor protein (P05067 whole entry): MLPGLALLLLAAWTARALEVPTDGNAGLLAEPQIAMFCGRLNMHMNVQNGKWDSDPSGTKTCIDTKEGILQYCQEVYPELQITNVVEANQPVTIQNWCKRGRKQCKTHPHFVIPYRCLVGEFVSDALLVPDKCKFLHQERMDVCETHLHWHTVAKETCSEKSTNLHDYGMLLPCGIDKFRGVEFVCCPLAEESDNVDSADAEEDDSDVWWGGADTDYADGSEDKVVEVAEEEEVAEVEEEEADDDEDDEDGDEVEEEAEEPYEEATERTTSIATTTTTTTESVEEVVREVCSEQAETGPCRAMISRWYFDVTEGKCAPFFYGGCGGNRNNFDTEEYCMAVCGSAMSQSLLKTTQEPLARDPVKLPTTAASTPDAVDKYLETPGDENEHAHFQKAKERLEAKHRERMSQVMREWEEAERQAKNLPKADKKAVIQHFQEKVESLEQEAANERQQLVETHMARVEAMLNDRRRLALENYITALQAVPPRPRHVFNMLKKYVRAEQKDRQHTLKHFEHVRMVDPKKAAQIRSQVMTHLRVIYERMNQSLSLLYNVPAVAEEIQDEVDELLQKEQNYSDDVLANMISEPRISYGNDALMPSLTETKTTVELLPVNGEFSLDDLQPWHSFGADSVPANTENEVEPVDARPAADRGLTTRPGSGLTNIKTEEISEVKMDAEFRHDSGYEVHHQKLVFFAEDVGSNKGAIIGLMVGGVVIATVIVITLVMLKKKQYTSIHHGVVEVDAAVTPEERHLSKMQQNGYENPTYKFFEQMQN

`COc1ccc2nc3cc(I)ccc3c(N(C)C)c2c1` gave an inhibition constant Ki in data set [1] of 121 nM.

`COc1ccc2nc3cc([125I])ccc3c(N(C)C)c2c1`: the Drug uptake in the data set with Spleen [2] worked out at 9.65 % ID/g; in the data set on Blood [3], 1.97 % ID/g; with Heart [4], 16.28 % ID/g; with Intestine [5], 2.22 % ID/g; in the data set on Intestine [6] it was 3.13 % ID/g; in the data set on Stomach [7], 1.4 %ID. Besides, the Drug uptake in the data set on Spleen [8] came out at 6.94 % ID/g; in the data set on Heart [9] it was 9.08 % ID/g; in the data set on Heart [10], 4.33 % ID/g; in the data set with Kidney [11], 18.16 % ID/g; in the data set with Pancreas [12], 6.5 % ID/g; in the data set with Liver [13], 10.85 % ID/g. Also, the Drug uptake in the data set on Brain [14] came out at 0.23 % ID/g; in the data set with Stomach [15], 2.21 %ID; in the data set on Liver [16], 11.77 % ID/g; in the data set with Pancreas [17], 9.81 % ID/g; in the data set on Liver [19], 16.43 % ID/g; in the data set on Heart [20], 11.2 % ID/g. The Drug uptake in the data set with Kidney [21] was 16.71 % ID/g; in the data set with Kidney [22] it was 16.34 % ID/g; with Lung [23] it was 57.02 % ID/g; in the data set with Blood [24], 4.76 % ID/g; in the data set on Brain [25] it was 0.28 % ID/g; in the data set with Liver [26] it was 12.55 % ID/g. For the same compound, the Drug uptake in the data set on Kidney [27] came to 21.56 % ID/g; in the data set with Lung [28], 46.47 % ID/g; in the data set on Lung [29] it was 21.84 % ID/g; in the data set on Stomach [30], 2.18 %ID; in the data set with Intestine [31], 6.5 % ID/g; in the data set on Pancreas [32], 5.21 % ID/g. The Drug uptake with Blood [33] was found to be 1.26 % ID/g; in the data set on Stomach [34], 1.37 %ID; in the data set with Brain [35] it was 0.33 % ID/g; in the data set with Spleen [36], 11.22 % ID/g; in the data set with Pancreas [37], 7.85 % ID/g; with Blood [38], 0.64 % ID/g. Also, the Drug uptake came to 79.34 % ID/g in the data set on Lung [39], 5.33 % ID/g in the data set with Intestine [40], 14.49 % ID/g in the data set on Spleen [41] and 0.26 % ID/g in the data set with Brain [42]. In data set [18], this compound registered a log distribution coefficient (logD) of 2.19.

In [1], `COc1ccc2nc3cc(I)ccc3c(N)c2c1` displayed an inhibition constant (Ki) of 83.5 nM.

The compound `COc1ccc2nc3cc(I)ccc3c(OC)c2c1` displayed an inhibition constant (Ki) in [1] of 28.9 nM.
